Laboratory results: ChEMBL document CHEMBL3860038, “Discovery of (R,E)-N-(7-Chloro-1-(1-[4-(dimethylamino)but-2-enoyl]azepan-3-yl)-1H-benzo[d]imidazol-2-yl)-2-methylisonicotinamide (EGF816), a Novel, Potent, and WT Sparing Covalent Inhibitor of Oncogenic (L858R, ex19del) and Resistant (T790M) EGFR Mutants for the Treatment of EGFR Mutant …” (J Med Chem, 2016)
Values after ≈ are worked out from the molar mass of the structure shown.

Key:
Cytochrome P450 2D6 = Cytochrome P450 2D6 (Homo sapiens, UniProt P10635); assay: Inhibition of CYP2D6 (unknown origin); format: ADME
[1] = Glutathione reactivity assessed as GSH adduct formation incubated for 1 hr using 10 mM glutathione
How it was run: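 Compound incubated 1 h with 10 mM glutathione; GSH adduct formation measured.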

[2] = AUC in balb/c mouse at 20 mg/kg, po by liquid chromatography-tandem mass spectrometry; format: ADME, organism-based; settings: in vivo
How it was run: (§1)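 Rodent PK in male balb/c mice and male Wistar rats; plasma drug levels by LC-MS/MS. Mouse oral dosing at 20 mg/kg, with compounds given as a 0.5% methylcellulose/0.5% Tween 80 suspension or as solutions (PEG300/D5W, or ethanol/PEG300 with Solutol or D5W), depending on compound.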

[3] = Drug metabolism in mouse liver microsomes assessed as oxidation at acrylate groups; format: ADME
Cytochrome P450 3A4 = Cytochrome P450 3A4 (Homo sapiens, UniProt P08684); assay: Inhibition of CYP3A4 (unknown origin); format: ADME
[4] = Drug metabolism in human liver microsomes assessed as oxidation at acrylate groups; format: ADME
[5] = Oral bioavailability in balb/c mouse at 20 mg/kg by liquid chromatography-tandem mass spectrometry; format: ADME, organism-based; settings: in vivo; how it was run: as §1
[6] = biological target: Epidermal growth factor receptor (Homo sapiens, UniProt P00533, L858R); assay: Inhibition of EGFR L858R mutant phosphorylation in human patient derived H3255 cells incubated for 3 hrs by ELISA method; format: cell-based
[7] = biological target: Epidermal growth factor receptor (Homo sapiens, UniProt P00533, L858R/T790M); assay: Inhibition of EGFR L858R/T790M mutant phosphorylation in human patient derived H1975 cells incubated for 3 hrs by ELISA method; format: cell-based
[8] = biological target: Epidermal growth factor receptor (Homo sapiens, UniProt P00533); assay: Inhibition of wild type EGFR phosphorylation in human HaCaT cells incubated for 3 hrs by ELISA method; format: cell-based
[9] = Drug metabolism in rat liver microsomes assessed as oxidation at acrylate groups; format: ADME
[10] = Aqueous solubility of the compound at pH 6.8; format: physicochemical
[11] = Drug metabolism in human liver microsomes assessed as oxidation at 7-methyl groups; format: ADME
[12] = Drug metabolism in mouse liver microsomes assessed as oxidation at 7-methyl groups; format: ADME
[13] = Intrinsic clearance in human liver microsomes; format: ADME; settings: read-out: CLH
[14] = Inhibition of EGFR E746 to A750 deletion mutant phosphorylation in human patient derived HCC827 cells incubated for 3 hrs by ELISA method; format: cell-based; settings: HCC827, 3 h
How it was run: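 HCC827 cells plated at 7500/well in 5% FBS/RPMI and left overnight at 37 °C. Then 3 h with a 12-point compound dilution series, no EGF stimulation. Lysed in Triton/protease/phosphatase-inhibitor buffer. Phospho-EGFR (Y1173) read by sandwich ELISA: anti-EGFR capture, anti-phospho-EGFR, anti-rabbit-HRP, chemiluminescence. IC50 from at least duplicates.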

Cytochrome P450 2C9 = Cytochrome P450 2C9 (Homo sapiens, UniProt P11712); assay: Inhibition of CYP2C9 (unknown origin); format: ADME
[15] = Intrinsic clearance in mouse liver microsomes; format: ADME; settings: read-out: CLH
[16] = Drug metabolism in rat liver microsomes assessed as oxidation at 7-methyl groups; format: ADME
[17] = Clearance in balb/c mouse at 5 mg/kg, iv by liquid chromatography-tandem mass spectrometry; format: ADME, organism-based; settings: in vivo; how it was run: as §1
[18] = AUC in dog at 1 mg/kg, iv by liquid chromatography-tandem mass spectrometry; format: ADME, organism-based, Canis lupus familiaris; settings: in vivo
[19] = Clearance in dog at 1 mg/kg, iv by liquid chromatography-tandem mass spectrometry; format: ADME, organism-based, Canis lupus familiaris; settings: in vivo
[20] = AUC in dog at 10 mg/kg, po by liquid chromatography-tandem mass spectrometry; format: ADME, organism-based, Canis lupus familiaris; settings: in vivo
[21] = Volume of distribution at steady state in dog at 1 mg/kg, iv by liquid chromatography-tandem mass spectrometry; format: ADME, organism-based, Canis lupus familiaris; settings: in vivo, read-out: Vdss
[22] = Cmax in dog at 10 mg/kg, po by liquid chromatography-tandem mass spectrometry; format: ADME, organism-based, Canis lupus familiaris; set-up: dose 10 mg/kg, route oral; settings: in vivo
[23] = Mean residence time in dog at 1 mg/kg, iv by liquid chromatography-tandem mass spectrometry; format: ADME, organism-based, Canis lupus familiaris; settings: in vivo
[24] = Oral bioavailability in dog at 10 mg/kg by liquid chromatography-tandem mass spectrometry; format: ADME, organism-based, Canis lupus familiaris; settings: in vivo
[25] = Tmax in dog at 10 mg/kg, po by liquid chromatography-tandem mass spectrometry; format: ADME, organism-based, Canis lupus familiaris; settings: in vivo
[26] = Time duration during which free plasma concentration stays above in-vitro IC50 level in human NCI-H1975 cells xenografted Foxn1 nude mouse at 20 mg/kg, po qd for 5 days; format: ADME, organism-based; settings: in vivo, 120 h
How it was run: (§2)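 H1975 xenografts in Foxn1 nude mice, oral dosing once daily for 5 days. Plasma sampled after the last dose on day 5, at 30 min, 3 h, 7 h and 24 h. Free drug exposure was compared with in vitro cellular IC50 across the dosing interval.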

[27] = Antitumor activity against human NCI-H1975 cells xenografted in Foxn1 nude mouse assessed as reduction in tumor volume at 50 mg/kg, po qd for 5 days relative to untreated control; format: functional
How it was run: (§3)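 Female Foxn1 nude mice, H1975 cells inoculated subcutaneously. Randomized into groups once tumors reached 150−200 mm³, then dosed by oral gavage once daily for 5 days in 0.5% MC/0.5% Tween80 suspension (10 μL/g). Tumor volumes by caliper, (length × width × width)/2. %T/C = 100 × ΔT/ΔC, or % regression = 100 × ΔT/T_initial when ΔT < 0. Body weight recorded daily.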

Mus musculus [28] = assay: Toxicity in human NCI-H1975 cells xenografted Foxn1 nude mouse assessed as change in body weight at 50 mg/kg, po qd for 5 days (reference value: […]); format: organism-based; settings: in vivo, 120 h
[29] = Antitumor activity against human NCI-H1975 cells xenografted in Foxn1 nude mouse assessed as reduction in tumor volume at 20 mg/kg, po qd for 5 days relative to untreated control; format: functional; how it was run: as §3
NCI-H1975 = assay: Antitumor activity against human NCI-H1975 cells xenografted in Foxn1 nude mouse assessed as reduction in tumor volume dosed orally once daily for 5 days relative to untreated control; format: functional, organism-based; how it was run: as §3
Mus musculus [30] = assay: Toxicity in human NCI-H1975 cells xenografted Foxn1 nude mouse assessed as change in body weight at 20 mg/kg, po qd for 5 days (reference value: […]); format: organism-based; settings: in vivo, 120 h
[31] = Time duration during which free plasma concentration stays above in-vitro IC50 level in human NCI-H1975 cells xenografted Foxn1 nude mouse at 50 mg/kg, po qd for 5 days; format: ADME, organism-based; settings: in vivo, 120 h; how it was run: as §2
Mus musculus [32] = assay: Toxicity in human NCI-H1975 cells xenografted Foxn1 nude mouse assessed as change in body weight at 25 mg/kg, po qd for 5 days (reference value: […]); format: organism-based; settings: in vivo, 120 h
[33] = AUC in balb/c mouse at 5 mg/kg, iv by liquid chromatography-tandem mass spectrometry; format: ADME, organism-based; settings: in vivo
[34] = Tmax in balb/c mouse at 20 mg/kg, po by liquid chromatography-tandem mass spectrometry; format: ADME, organism-based; settings: in vivo; how it was run: as §1
[35] = Tmax in Wistar rat at 10 mg/kg, po by liquid chromatography-tandem mass spectrometry; format: ADME, organism-based; settings: in vivo; how it was run: as §1
Homo sapiens [36] = species on record: Homo sapiens; assay: Antitumor activity in NSCLC patient assessed as disease control rate; format: functional
[37] = Mean residence time in balb/c mouse at 5 mg/kg, iv by liquid chromatography-tandem mass spectrometry; format: ADME, organism-based; settings: in vivo
[38] = Clearance in balb/c mouse at 5 mg/kg, iv by liquid chromatography-tandem mass spectrometry relative to liver blood flow; format: ADME, organism-based; settings: in vivo
[39] = Clearance in Wistar rat at 3 mg/kg, iv by liquid chromatography-tandem mass spectrometry relative to liver blood flow; format: ADME, organism-based; settings: in vivo
[40] = Cmax in Wistar rat at 10 mg/kg, po by liquid chromatography-tandem mass spectrometry; format: ADME, organism-based; set-up: dose 10 mg/kg, route oral; settings: in vivo; how it was run: as §1
[41] = Time duration during which free plasma concentration stays above in-vitro IC50 level in human NCI-H1975 cells xenografted Foxn1 nude mouse at 25 mg/kg, po qd for 5 days; format: ADME, organism-based; settings: in vivo, 120 h; how it was run: as §2
[42] = Volume of distribution at steady state in Wistar rat at 3 mg/kg, iv by liquid chromatography-tandem mass spectrometry; format: ADME, organism-based; settings: in vivo, read-out: Vdss
How it was run: (§4)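 Male animals (balb/c mice or Wistar rats) were used. Compound levels in plasma were measured by LC-MS/MS.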

[43] = Mean residence time in Wistar rat at 3 mg/kg, iv by liquid chromatography-tandem mass spectrometry; format: ADME, organism-based; settings: in vivo
[44] = Cmax in balb/c mouse at 20 mg/kg, po by liquid chromatography-tandem mass spectrometry; format: ADME, organism-based; set-up: dose 20 mg/kg, route oral; settings: in vivo; how it was run: as §1
[45] = Clearance in Wistar rat at 3 mg/kg, iv by liquid chromatography-tandem mass spectrometry; format: ADME, organism-based; settings: in vivo; how it was run: as §1
[46] = AUC in Wistar rat at 10 mg/kg, po by liquid chromatography-tandem mass spectrometry; format: ADME, organism-based; settings: in vivo; how it was run: as §1
[47] = Oral bioavailability in Wistar rat at 10 mg/kg by liquid chromatography-tandem mass spectrometry; format: ADME, organism-based; settings: in vivo; how it was run: as §1
[48] = Volume of distribution at steady state in balb/c mouse at 5 mg/kg, iv by liquid chromatography-tandem mass spectrometry; format: ADME, organism-based; settings: in vivo, read-out: Vdss; how it was run: as §4
[49] = AUC in Wistar rat at 3 mg/kg, iv by liquid chromatography-tandem mass spectrometry; format: ADME, organism-based; settings: in vivo
[50] = Antitumor activity against human NCI-H1975 cells xenografted in Foxn1 nude mouse assessed as reduction in tumor volume at 25 mg/kg, po qd for 5 days relative to untreated control; format: functional; how it was run: as §3
Homo sapiens [51] = species on record: Homo sapiens; assay: Antitumor activity in NSCLC patient assessed as response rate; format: functional

Chain of Cytochrome P450 2C9 (P11712 whole entry): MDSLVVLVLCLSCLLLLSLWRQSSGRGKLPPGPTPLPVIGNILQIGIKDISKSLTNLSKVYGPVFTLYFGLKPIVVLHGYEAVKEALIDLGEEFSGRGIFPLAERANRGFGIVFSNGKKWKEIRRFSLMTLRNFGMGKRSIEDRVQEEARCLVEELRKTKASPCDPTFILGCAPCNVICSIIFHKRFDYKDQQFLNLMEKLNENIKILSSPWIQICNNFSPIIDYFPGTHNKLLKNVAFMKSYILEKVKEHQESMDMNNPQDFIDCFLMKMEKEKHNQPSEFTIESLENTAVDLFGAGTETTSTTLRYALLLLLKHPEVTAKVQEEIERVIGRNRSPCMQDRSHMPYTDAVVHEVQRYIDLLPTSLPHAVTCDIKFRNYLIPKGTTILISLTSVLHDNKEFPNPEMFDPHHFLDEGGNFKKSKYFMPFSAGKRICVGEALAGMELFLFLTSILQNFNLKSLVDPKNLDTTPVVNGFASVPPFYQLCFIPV
Chain of Cytochrome P450 3A4 (P08684 whole entry): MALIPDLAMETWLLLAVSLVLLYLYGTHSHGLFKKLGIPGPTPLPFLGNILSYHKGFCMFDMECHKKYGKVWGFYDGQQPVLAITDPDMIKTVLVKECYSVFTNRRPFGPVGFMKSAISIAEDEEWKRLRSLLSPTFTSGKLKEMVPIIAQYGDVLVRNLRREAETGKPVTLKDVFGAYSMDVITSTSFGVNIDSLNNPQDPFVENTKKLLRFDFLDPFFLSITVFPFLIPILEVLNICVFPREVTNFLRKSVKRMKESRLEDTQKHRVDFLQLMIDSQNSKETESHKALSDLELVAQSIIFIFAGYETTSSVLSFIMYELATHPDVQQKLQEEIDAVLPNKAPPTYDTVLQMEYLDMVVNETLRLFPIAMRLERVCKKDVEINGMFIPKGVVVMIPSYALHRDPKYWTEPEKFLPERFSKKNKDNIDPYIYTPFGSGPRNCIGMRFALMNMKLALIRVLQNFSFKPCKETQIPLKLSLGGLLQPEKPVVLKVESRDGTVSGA
Chain of Cytochrome P450 2D6 (P10635 whole entry): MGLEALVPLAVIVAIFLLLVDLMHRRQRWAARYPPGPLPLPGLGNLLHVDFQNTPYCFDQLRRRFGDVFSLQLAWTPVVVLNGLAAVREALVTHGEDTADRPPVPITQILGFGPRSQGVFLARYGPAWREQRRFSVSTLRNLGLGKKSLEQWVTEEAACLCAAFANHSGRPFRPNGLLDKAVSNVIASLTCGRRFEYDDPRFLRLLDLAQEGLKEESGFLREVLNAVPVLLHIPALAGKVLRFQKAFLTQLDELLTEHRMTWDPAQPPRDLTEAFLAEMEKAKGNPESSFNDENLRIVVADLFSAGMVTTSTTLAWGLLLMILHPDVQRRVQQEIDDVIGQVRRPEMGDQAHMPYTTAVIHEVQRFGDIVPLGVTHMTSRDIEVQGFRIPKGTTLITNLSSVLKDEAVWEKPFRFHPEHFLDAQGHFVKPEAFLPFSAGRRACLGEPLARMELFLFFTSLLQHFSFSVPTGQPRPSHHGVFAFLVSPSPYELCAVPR
Chain of Epidermal growth factor receptor (Homo sapiens, UniProt P00533) (P00533 whole entry): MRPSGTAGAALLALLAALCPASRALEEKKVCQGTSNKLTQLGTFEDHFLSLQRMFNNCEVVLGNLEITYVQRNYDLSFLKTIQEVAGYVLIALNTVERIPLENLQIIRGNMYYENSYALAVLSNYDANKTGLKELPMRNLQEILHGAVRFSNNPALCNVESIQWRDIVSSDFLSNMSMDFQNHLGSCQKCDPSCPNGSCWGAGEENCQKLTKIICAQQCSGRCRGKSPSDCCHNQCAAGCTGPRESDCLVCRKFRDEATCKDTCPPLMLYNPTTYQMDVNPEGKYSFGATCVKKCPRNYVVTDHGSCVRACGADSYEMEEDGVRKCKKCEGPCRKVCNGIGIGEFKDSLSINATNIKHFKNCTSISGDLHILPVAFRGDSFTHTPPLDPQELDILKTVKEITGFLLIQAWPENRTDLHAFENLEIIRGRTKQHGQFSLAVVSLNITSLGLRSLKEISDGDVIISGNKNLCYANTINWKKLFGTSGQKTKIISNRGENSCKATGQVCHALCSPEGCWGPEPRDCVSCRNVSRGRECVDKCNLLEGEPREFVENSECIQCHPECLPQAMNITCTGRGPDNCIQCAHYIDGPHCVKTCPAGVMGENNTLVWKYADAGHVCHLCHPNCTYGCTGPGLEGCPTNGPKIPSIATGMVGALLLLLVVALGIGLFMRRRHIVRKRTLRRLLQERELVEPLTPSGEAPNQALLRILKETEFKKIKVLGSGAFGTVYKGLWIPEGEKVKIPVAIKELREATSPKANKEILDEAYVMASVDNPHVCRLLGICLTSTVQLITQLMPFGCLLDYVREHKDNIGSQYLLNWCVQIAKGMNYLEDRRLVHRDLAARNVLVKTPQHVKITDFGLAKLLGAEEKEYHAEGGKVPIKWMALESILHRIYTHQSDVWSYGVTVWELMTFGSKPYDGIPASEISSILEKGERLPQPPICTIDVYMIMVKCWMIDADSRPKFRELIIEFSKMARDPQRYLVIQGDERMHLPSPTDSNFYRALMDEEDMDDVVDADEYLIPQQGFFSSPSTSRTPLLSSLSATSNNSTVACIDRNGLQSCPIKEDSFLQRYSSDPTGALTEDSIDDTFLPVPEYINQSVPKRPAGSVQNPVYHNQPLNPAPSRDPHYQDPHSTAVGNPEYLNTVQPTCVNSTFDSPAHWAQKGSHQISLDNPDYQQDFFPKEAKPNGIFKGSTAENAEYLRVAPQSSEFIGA
Chain of Epidermal growth factor receptor (Homo sapiens, UniProt P00533, L858R) (P00533 25-1210 L858R limits assumed): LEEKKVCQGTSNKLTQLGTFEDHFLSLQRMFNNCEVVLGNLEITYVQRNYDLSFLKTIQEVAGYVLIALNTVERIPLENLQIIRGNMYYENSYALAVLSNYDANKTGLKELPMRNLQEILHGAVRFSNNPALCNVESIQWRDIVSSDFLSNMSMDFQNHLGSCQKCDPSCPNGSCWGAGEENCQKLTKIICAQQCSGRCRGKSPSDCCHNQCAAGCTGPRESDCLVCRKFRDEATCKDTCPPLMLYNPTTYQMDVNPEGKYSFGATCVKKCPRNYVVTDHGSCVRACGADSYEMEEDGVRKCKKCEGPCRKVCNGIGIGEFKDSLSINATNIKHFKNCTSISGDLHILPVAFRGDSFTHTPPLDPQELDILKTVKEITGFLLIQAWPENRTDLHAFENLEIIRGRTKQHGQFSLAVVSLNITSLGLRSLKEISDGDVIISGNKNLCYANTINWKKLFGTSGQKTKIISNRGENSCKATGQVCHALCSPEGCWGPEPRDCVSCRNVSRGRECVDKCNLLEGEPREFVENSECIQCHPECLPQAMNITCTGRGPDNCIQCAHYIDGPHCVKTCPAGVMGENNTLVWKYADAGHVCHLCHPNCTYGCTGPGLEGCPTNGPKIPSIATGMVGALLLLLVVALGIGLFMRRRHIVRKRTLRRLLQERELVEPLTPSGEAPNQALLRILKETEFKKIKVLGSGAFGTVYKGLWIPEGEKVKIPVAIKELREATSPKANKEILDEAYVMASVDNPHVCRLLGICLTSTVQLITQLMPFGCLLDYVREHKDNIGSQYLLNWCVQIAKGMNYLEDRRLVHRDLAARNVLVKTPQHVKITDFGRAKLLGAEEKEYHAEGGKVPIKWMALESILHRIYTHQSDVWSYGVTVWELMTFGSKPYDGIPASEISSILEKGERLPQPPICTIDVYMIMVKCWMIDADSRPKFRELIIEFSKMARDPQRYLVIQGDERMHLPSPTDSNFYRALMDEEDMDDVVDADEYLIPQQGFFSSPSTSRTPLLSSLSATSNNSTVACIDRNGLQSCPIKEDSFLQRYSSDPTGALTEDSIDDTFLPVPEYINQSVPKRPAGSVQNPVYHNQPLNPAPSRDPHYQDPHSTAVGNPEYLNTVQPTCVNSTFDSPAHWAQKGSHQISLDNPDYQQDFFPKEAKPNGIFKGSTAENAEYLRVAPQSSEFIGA
Chain of Epidermal growth factor receptor (Homo sapiens, UniProt P00533, L858R/T790M) (P00533 25-1210 T790M/L858R limits assumed): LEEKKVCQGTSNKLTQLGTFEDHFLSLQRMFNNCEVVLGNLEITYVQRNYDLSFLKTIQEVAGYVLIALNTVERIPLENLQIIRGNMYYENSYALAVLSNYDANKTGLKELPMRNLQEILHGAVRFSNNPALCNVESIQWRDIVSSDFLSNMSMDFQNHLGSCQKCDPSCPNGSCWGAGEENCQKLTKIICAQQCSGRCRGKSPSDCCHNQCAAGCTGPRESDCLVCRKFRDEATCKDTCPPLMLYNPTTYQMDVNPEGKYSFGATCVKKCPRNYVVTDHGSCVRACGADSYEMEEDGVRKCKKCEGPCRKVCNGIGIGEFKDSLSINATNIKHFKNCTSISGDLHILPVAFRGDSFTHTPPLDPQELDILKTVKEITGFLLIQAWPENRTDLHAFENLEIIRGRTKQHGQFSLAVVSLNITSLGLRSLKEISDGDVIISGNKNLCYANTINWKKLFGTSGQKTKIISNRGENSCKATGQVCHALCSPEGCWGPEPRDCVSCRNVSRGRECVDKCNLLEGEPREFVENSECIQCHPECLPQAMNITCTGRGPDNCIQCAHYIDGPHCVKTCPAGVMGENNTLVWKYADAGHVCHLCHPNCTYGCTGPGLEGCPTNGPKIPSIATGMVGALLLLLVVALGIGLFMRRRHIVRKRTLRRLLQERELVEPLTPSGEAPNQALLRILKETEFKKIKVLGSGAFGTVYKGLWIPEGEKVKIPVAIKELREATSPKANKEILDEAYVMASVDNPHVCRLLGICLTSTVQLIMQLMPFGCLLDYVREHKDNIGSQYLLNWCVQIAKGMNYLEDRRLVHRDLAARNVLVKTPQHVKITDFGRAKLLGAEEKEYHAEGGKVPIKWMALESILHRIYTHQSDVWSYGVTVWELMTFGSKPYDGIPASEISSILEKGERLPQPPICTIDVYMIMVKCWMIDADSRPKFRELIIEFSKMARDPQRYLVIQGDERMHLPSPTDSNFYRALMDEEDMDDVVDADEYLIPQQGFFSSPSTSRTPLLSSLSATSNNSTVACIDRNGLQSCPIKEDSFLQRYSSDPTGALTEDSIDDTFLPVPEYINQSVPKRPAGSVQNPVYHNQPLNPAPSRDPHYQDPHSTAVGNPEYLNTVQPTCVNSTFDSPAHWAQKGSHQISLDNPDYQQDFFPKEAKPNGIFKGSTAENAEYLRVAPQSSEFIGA

IC50 (Cytochrome P450 2D6) [nM]	AUC [2] [µM·h]	IC50 (Cytochrome P450 3A4) [nM]	bioavailability [5] [%]	IC50 [6] [nM]	IC50 [7] [nM]	IC50 [8] [nM]	solubility [10] [µM]	microsomal CLint [13] [µL/min/mg]	IC50 [14] [nM]	IC50 (Cytochrome P450 2C9) [nM]	microsomal CLint [15] [µL/min/mg]	clearance [17] [mL/min/kg]	Time [31]	SMILES	Drug metabolism [1] [%]	T/C [27] [%]	Activity (Mus musculus [28]) [%]	further results
> 25000	0.808	3500	6	14.8	1.39	250	< 2	83	3.93	3400	245	54	–	C=CC(=O)N1CCCC[C@@H](n2c(NC(=O)c3cccc(C(F)(F)F)c3)nc3cccc(C)c32)C1	< 5	–	–	Drug metabolism [3]: Metabolite_Detected; Drug metabolism [4]: Metabolite_Detected; Drug metabolism [9]: Metabolite_Detected; Drug metabolism [11]: Metabolite_Detected; Drug metabolism [12]: Metabolite_Detected; Drug metabolism [16]: Metabolite_Detected
–	–	–	–	–	–	–	–	–	–	–	–	–	–	Cc1cc(C(=O)Nc2nc3cccc(Cl)c3n2[C@@H]2CCCCN(C(=O)/C=C/CN(C)C)C2)ccn1.Cl	–	–	–	AUC [18]: 0.783 µM·h; clearance [19]: 43.7 mL/min/kg; AUC [20]: 5.23 µM·h; Vd [21]: 35.2 L/kg; Cmax [22]: 435 nM; MRT [23]: 13.8 h; bioavailability [24]: 67%; Tmax [25]: 2.3 h
6100	2.84	> 25000	27	2.65	1.51	72	12.7 (≈ 6.71 µg/mL)	71	1.48	> 25000	96	62.5	<= 14 hr	Cc1cccc2nc(NC(=O)c3ccnc(C(F)(F)F)c3)n([C@@H]3CCCCN(C(=O)/C=C/CN(C)C)C3)c12	< 5	-64	-3.5	Time [26]: <= 14 hr; T/C [29]: -31%; Activity (NCI-H1975): Dose-dependent effect; Activity (Mus musculus [30]): -0.3%
7000	12.8	> 25000	60	–	–	–	> 175	34	1.52	> 25000	66	31.6	<= 14 hr	Cc1cc(C(=O)Nc2nc3cccc(Cl)c3n2[C@@H]2CCCCN(C(=O)/C=C/CN(C)C)C2)ccn1 [NAZARTINIB]	–	-72	3.8	Activity (Mus musculus [32]): 5.3%; AUC [33]: 5.34 µM·h; Tmax [34]: 0.83 h; Tmax [35]: 3 h; Activity (Homo sapiens [36]): 93%; MRT [37]: 1.5 h; CL [38]: 35%; CL [39]: 30%; Cmax [40]: 987 nM; Time [41]: <= 14 hr; Vd [42]: 2.4 L/kg; MRT [43]: 2.6 h; Cmax [44]: 2940 nM; clearance [45]: 15.7 mL/min/kg; AUC [46]: 12 µM·h; bioavailability [47]: 55%; Vd [48]: 2.8 L/kg; AUC [49]: 6.53 µM·h; T/C [50]: -32%; Activity (Homo sapiens [51]): 60%
